Assay results taken from ChEMBL document CHEMBL3045934, “Acaricidal activity of constituents identified in Foeniculum vulgare fruit oil against Dermatophagoides spp. (Acari: Pyroglyphidae)” (J Agric Food Chem, 2004).

Key:
[1] = system: Dermatophagoides pteronyssinus; experiment: Ratio of benzyl benzoate LD50 to compound LD50 for 7 to 10 day-old Dermatophagoides pteronyssinus adult after 24 hr by microscopy; format: functional
Dermatophagoides farinae [2] = experiment: Ratio of benzyl benzoate LD50 to compound LD50 for 7 to 10 day-old Dermatophagoides farinae adult after 24 hr by microscopy; format: functional
[3] = system: Dermatophagoides pteronyssinus; experiment: Acaricidal activity against 7 to 10 day-old Dermatophagoides pteronyssinus adult after 24 hr by microscopy; format: functional
Outline: (§1)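 Mites exposed by direct contact in a lidded container, held at 25 ± 1 °C, 75% relative humidity, in darkness. Mortality scored 24 h after treatment under a binocular microscope (20×). Untreated controls run alongside. Three replicates per treatment. LD50 derived by probit analysis.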

Dermatophagoides farinae [4] = experiment: Acaricidal activity against 7 to 10 day-old Dermatophagoides farinae adult after 24 hr by microscopy; format: functional; outline: as §1
[5] = Acute toxicity in po dosed Rattus norvegicus (rat); format: organism-based; settings: in vivo

| SMILES | Ratio [1] | Ratio (Dermatophagoides farinae [2]) | LD50 [3] [mg/m2] | LD50 (Dermatophagoides farinae [4]) [mg/m2] | LD50 [5] [mg/kg] |
| --- | --- | --- | --- | --- | --- |
| COc1ccc(C=O)cc1 | 6.7 | 7.9 | 10.1 | 11.3 |  |
| CC1(C)C(=O)[C@@]2(C)CCC1C2 [(+)-FENCHONE] | 1.6 | 2.3 | 43.2 | 38.9 |  |
| CC1(C)C(=O)[C@]2(C)CCC1C2 [(-)-FENCHONE] | 1.4 | 2.1 | 48.7 | 41.8 |  |
| O=C(OCc1ccccc1)c1ccccc1 [BENZYL BENZOATE] |  |  | 67.5 | 89.2 |  |
| C=CCc1ccc(OC)cc1 [ESTRAGOLE] | 0.2 | 0.2 | 389.9 | 413.3 |  |
| CC12CCC(C1)C(C)(C)C2=O (centres undefined) [FENCHONE] |  |  |  |  | 6160 |
